Drawing on ChEMBL document CHEMBL1156889, “Synthesis and biological evaluation of (phenylpiperazinyl-propyl)arylsulfonamides as selective 5-HT(2A) receptor antagonists” (Bioorg Med Chem, 2010), this text covers IC50 and Ratio IC50 for 37 molecules.

Assay [1] concerns the target 5-hydroxytryptamine receptor 2A (Homo sapiens, UniProt P28223). Briefly: Displacement of [3H]ketanserin from human recombinant 5HT2A receptor expressed in avCHO-K1 cells. It is filed as cell-based, CHO-K1. A digest of the protocol: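 Used frozen membranes. [3H]ketanserin was at 1 nM, with mianserin defining nonspecific binding. Incubated 15 min at 37 °C in 50 mM Tris-HCl pH 7.4, then harvested on GF/C glass fiber filters presoaked in 0.05% Brij.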

The target of assay [2] is T1, 5-hydroxytryptamine receptor 2C (Homo sapiens, UniProt P28335).
T1 sequence (P28335 whole entry): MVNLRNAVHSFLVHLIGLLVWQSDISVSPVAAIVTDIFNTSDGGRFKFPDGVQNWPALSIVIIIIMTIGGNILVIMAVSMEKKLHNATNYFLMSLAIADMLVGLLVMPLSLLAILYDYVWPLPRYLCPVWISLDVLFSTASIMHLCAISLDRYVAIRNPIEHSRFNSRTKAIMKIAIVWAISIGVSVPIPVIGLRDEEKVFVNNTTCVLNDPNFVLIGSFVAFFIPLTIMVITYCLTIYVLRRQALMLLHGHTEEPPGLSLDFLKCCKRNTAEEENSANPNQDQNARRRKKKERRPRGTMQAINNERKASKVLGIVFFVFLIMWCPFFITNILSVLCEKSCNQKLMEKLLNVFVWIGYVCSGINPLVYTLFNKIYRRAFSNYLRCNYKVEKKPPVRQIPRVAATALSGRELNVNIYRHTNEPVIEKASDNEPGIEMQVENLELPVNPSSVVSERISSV
Description: Displacement of [3H]mesulergine from human recombinant 5HT2C receptor expressed in CHO-K1 cells. It is filed as cell-based. In a few lines:
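Frozen membranes from a stable cell line were incubated with 1 nM [3H]mesulergine and test compound in 50 mM Tris-HCl pH 7.7 containing 0.1% ascorbic acid and pargyline, 30 min at 37 °C. Mianserin defined nonspecific binding. Terminated by rapid filtration through GF/C filters presoaked in 1% BSA.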
Background: In a radioligand displacement assay an active substance lowers the binding of a labelled ligand.

Assay [3] has as its target 5-hydroxytryptamine receptor 7 (Homo sapiens, UniProt P34969). Briefly: Displacement of [3H]LSD from human recombinant 5HT7 receptor expressed in CHO cells. It is filed as cell-based. A digest of the protocol:
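Membranes from stably transfected CHO cells. Reaction mix held 3 nM [3H]LSD and test compound in 50 mM Tris-HCl pH 7.4 with 10 mM MgCl2 and 0.5 mM EDTA, incubated 90 min at 27 °C. Stopped by rapid filtration on GF/C filters presoaked in 0.3% polyethylenimine, then scintillation counted. Methiothepin defined nonspecific binding. 7-8 concentrations were run in duplicate, and IC50 came from nonlinear regression of isotherms from three assays.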

The species named for another assay is Homo sapiens. Description: Selectivity for human recombinant 5HT2A receptor over human recombinant 5HT7 receptor.
Assay [4] concerns the target Serotonin 2 receptors; 5-HT2a & 5-HT2c (Homo sapiens) (UniProt P28223+P28335). Briefly: Selectivity for human recombinant 5HT2A receptor over human recombinant 5HT2C receptor.

pIC50: −log10 of the molar value.

As a reminder, the pIC50 is the negative decadic logarithm of the IC50, by convention in mol/L.

5-hydroxytryptamine receptor 2A, sequence (P28223 whole entry): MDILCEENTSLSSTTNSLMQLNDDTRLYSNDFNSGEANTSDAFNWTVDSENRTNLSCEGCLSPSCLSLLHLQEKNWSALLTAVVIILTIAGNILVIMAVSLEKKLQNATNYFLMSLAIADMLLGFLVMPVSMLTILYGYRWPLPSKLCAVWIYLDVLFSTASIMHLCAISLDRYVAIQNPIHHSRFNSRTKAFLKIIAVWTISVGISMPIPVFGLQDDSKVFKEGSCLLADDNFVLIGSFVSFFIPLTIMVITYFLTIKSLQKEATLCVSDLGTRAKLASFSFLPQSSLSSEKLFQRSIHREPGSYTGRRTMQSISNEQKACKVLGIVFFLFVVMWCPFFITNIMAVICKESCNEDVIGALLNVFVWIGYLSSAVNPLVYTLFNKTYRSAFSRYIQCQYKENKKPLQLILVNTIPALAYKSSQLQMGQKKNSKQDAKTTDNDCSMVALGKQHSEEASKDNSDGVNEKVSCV
Serotonin 2 receptors; 5-HT2a & 5-HT2c (Homo sapiens), sequence (P28223 whole entry, looked up, one chain of several): as the sequence (P28223 whole entry) above
5-hydroxytryptamine receptor 7, sequence (P34969 whole entry): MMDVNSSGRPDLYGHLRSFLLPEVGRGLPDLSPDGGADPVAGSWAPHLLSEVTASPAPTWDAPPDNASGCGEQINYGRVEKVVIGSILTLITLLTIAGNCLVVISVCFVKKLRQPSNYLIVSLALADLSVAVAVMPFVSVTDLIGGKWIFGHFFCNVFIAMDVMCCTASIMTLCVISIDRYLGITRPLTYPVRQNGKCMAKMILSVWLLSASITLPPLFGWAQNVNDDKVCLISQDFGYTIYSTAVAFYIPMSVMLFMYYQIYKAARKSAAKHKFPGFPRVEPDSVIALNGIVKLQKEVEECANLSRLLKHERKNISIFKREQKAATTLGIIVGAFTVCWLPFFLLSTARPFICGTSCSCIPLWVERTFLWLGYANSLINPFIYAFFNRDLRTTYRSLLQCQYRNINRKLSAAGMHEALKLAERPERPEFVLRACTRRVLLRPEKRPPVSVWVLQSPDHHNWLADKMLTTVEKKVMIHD

Turning to `COc1ccc(S(=O)(=O)N(CCCN2CCN(c3ccccc3)CC2)CC2CC2)cc1`, the pIC50 was 6.87 in assay [1], 6.16 in assay [2] and 6.92 in assay [3].
The matching figures for `COc1ccc(S(=O)(=O)N(CCCN2CCN(c3ccccc3)CC2)CC2CCCCC2)cc1`: 8.03, 7.10 and 6.25.
The matching figures for `O=S(=O)(c1ccc2ccccc2c1)N(CCCN1CCN(c2ccccc2)CC1)CC1CC1`: 7.44, 6.32 and 6.93.
With `COc1ccc(S(=O)(=O)N(CCCN2CCN(c3ccc(F)cc3)CC2)CC2CC2)cc1`, the figures for the negative-log IC50 (pIC50) in assay [1], in assay [2] and in assay [3] were 7.14, 6.14 and 7.03, respectively.
The like results for `O=S(=O)(c1cccc2cccnc12)N(CCCN1CCN(c2ccc(F)cc2)CC1)CC1CC1` were, in that order, 8.08, 5.32 and 7.45.
The matching figures for `CC(CCN1CCN(c2cccc(C(F)(F)F)c2)CC1)NS(=O)(=O)c1ccc2ccccc2c1` (centres undefined): 6.74, 6.03 and 6.44.
The matching figures for `COc1ccc(S(=O)(=O)N(CCCN2CCN(c3ccccc3OC)CC2)CC2CCCCC2)cc1`: 7.79, 6.70 and 6.76.
In the case of `COc1ccc(S(=O)(=O)N(CCCN2CCN(c3ccc(F)cc3)CC2)CC2CCCCC2)cc1`, the negative-log IC50 (pIC50) in assay [1] was 8.47; in assay [2], 7.40; in assay [3] it was 6.01.
The matching figures for `O=S(=O)(c1ccc2ccccc2c1)N(CCCN1CCN(c2cccc(C(F)(F)F)c2)CC1)CC1CCCCC1`: 7.88, 7.18 and 6.05.
The like results for `O=S(=O)(c1cccc2ccccc12)N(CCCN1CCN(c2ccccc2)CC1)CC1CC1` were, in that order, 6.77, 5.84 and 6.82.
Turning to `COc1ccccc1N1CCN(CCCN(CC2CCCCC2)S(=O)(=O)c2ccc3ccccc3c2)CC1`, the negative logarithm of the IC50 (pIC50) is 7.94 in assay [1], 7.15 in assay [2] and 6.30 in assay [3].
The like results for `O=S(=O)(c1cccc2cccnc12)N(CCCN1CCN(c2cccc(C(F)(F)F)c2)CC1)CC1CC1` were, in that order, 7.12, 6.16 and 8.20.
The like results for `COc1ccccc1N1CCN(CCC(C)NS(=O)(=O)c2ccc3ccccc3c2)CC1` (centres undefined) were, in that order, 6.18, 6.27 and 6.50.
For the molecule `O=S(=O)(c1ccc(C(F)(F)F)cc1)N(CCCN1CCN(c2ccccc2)CC1)CC1CCCCC1`, the pIC50 in assay [1] was 8.15; in assay [2] it was 6.81; in assay [3] it was 6.34.
The matching figures for `O=S(=O)(c1cccc2cccnc12)N(CCCN1CCN(c2ccccc2)CC1)CC1CC1`: 6.53, 5.67 and 6.13.
The matching figures for `O=S(=O)(c1cccc2cccnc12)N(CCCN1CCN(c2ccc(F)cc2)CC1)CC1CCCCC1`: 8.29, 6.87 and 6.35.
The matching figures for `COc1ccccc1N1CCN(CCCN(CC2CC2)S(=O)(=O)c2ccc3ccccc3c2)CC1`: 7.07, 6.26 and 6.73.
`O=S(=O)(c1ccc(F)cc1)N(CCCN1CCN(c2ccccc2)CC1)CC1CC1`: the results for the pIC50 in assay [1], in assay [2] and in assay [3] were 6.85, 5.70 and 6.83, respectively.
The matching figures for `O=[N+]([O-])c1ccc(S(=O)(=O)N(CCCN2CCN(c3ccccc3)CC2)CC2CCCCC2)cc1`: 8.38, 7.34 and 7.06.
The like results for `O=S(=O)(c1ccc(C(F)(F)F)cc1)N(CCCN1CCN(c2ccccc2)CC1)CC1CC1` were, in that order, 7.15, 6.25 and 6.48.
Regarding `CC(CCN1CCN(c2ccc(F)cc2)CC1)NS(=O)(=O)c1ccc2ccccc2c1` (centres undefined), the values for the negative logarithm of the IC50 (pIC50) in assay [1], in assay [2] and in assay [3] were 8.21, 7.05 and 6.28, respectively. Also, the Ratio IC50 in the assay listed under Homo sapiens stood at 85; in assay [4] it was 15.
For `O=S(=O)(c1ccc(F)cc1)N(CCCN1CCN(c2ccccc2)CC1)CC1CCCCC1`, the results for the pIC50 in assay [1], in assay [2] and in assay [3] were 7.88, 6.53 and 6.96, respectively.
The like results for `O=S(=O)(c1ccc2ccccc2c1)N(CCCN1CCN(c2cccc(C(F)(F)F)c2)CC1)CC1CC1` were, in that order, 6.66, 6.52 and 6.47.
Consider `COc1ccc(S(=O)(=O)N(CCCN2CCN(c3cccc(C(F)(F)F)c3)CC2)CC2CCCCC2)cc1`, for which the results for the negative-log IC50 (pIC50) in assay [1], in assay [2] and in assay [3] were 7.71, 7.48 and 6.17, respectively.
The matching figures for `COc1ccccc1N1CCN(CCCN(CC2CC2)S(=O)(=O)c2cccc3cccnc23)CC1`: 6.25, 5.08 and 7.91.
The matching figures for `O=S(=O)(c1cccc2cccnc12)N(CCCN1CCN(c2ccc(Cl)c(Cl)c2)CC1)CC1CCCCC1`: 8.11, 7.18 and 5.64.
As to `O=S(=O)(c1ccc2ccccc2c1)N(CCCN1CCN(c2ccccc2)CC1)CC1CCCCC1`, the pIC50 in assay [1] was 9.15; in assay [2] it was 7.19; in assay [3] it was 5.91. The Ratio IC50 was 1500 in the assay listed under Homo sapiens and 100 in assay [4].
For the molecule `O=[N+]([O-])c1ccc(S(=O)(=O)N(CCCN2CCN(c3ccccc3)CC2)CC2CC2)cc1`, the figures for the pIC50 in assay [1], in assay [2] and in assay [3] were 6.74, 5.71 and 6.30, respectively.
As to `CC(CCN1CCN(c2ccccc2)CC1)NS(=O)(=O)c1ccc2ccccc2c1` (centres undefined), the figures for the negative-log IC50 (pIC50) in assay [1], in assay [2] and in assay [3] were 7.90, 6.70 and 6.18, respectively. For the same molecule, the results for the Ratio IC50 (in the assay listed under Homo sapiens; in assay [4]) were 50 and 16, respectively.
Turning to `O=S(=O)(c1cccc2cccnc12)N(CCCN1CCN(c2ccccc2)CC1)CC1CCCCC1`, the negative-log IC50 (pIC50) was 7.46 in assay [1], 6.07 in assay [2] and 6.38 in assay [3].
The like results for `COc1ccccc1N1CCN(CCCN(CC2CCCCC2)S(=O)(=O)c2cccc3cccnc23)CC1` were, in that order, 7.22, 6.93 and 7.62.
The matching figures for `COc1ccc(S(=O)(=O)N(CCCN2CCN(c3cccc(C(F)(F)F)c3)CC2)CC2CC2)cc1`: 6.14, 5.99 and 6.91.
For the molecule `O=S(=O)(c1cccc2cccnc12)N(CCCN1CCN(c2cccc(C(F)(F)F)c2)CC1)CC1CCCCC1`, the negative logarithm of the IC50 (pIC50) in assay [1] was 7.54; in assay [2], 7.41; in assay [3], 6.80.
Regarding `O=S(=O)(c1ccc2ccccc2c1)N(CCCN1CCN(c2ccc(F)cc2)CC1)CC1CCCCC1`, the figures for the pIC50 in assay [1], in assay [2] and in assay [3] were 9.30, 7.62 and 5.82, respectively. Besides, the Ratio IC50 in the assay listed under Homo sapiens was determined as 3000; in assay [4] it was 50.
With `O=S(=O)(c1ccc2ccccc2c1)N(CCCN1CCN(c2ccc(F)cc2)CC1)CC1CC1`, the pIC50 is 7.29 in assay [1], 6.46 in assay [2] and 7.30 in assay [3].
The matching figures for `O=S(=O)(c1cccc2ccccc12)N(CCCN1CCN(c2ccccc2)CC1)CC1CCCCC1`: 8.59, 7.29 and 6.71.
The matching figures for `COc1ccc(S(=O)(=O)N(CCCN2CCN(c3ccccc3OC)CC2)CC2CC2)cc1`: 5.66, 5.70 and 6.50.
